{"data": "Measurements pooled from the literature", "MAOB": "Amine oxidase [flavin-containing] B (MAOB, Homo sapiens, UniProt P27338)", "GLO1": "Lactoylglutathione lyase (GLO1, Homo sapiens, UniProt Q04760)", "note": "Protocols differ between the studies behind these lines."}
{"SMILES": "Cc1cc(F)cc2c(CCC(=O)N[C@@H]3C(=O)NC[C@H]3O)c(-c3ccc(F)cc3)[nH]c12", "target": "Beta-1 adrenergic receptor (ADRB1, Homo sapiens, UniProt P08588)", "test": "cell-free assay", "conditions": "10 µM", "inhibition [%]": -1.5}
{"SMILES": "O=C(Nc1ccccc1)c1ccc2c(c1)C(=O)NC2=O", "target": "MAOB", "test": "enzyme activity, inhibitor", "conditions": "1 µM", "inhibition [%]": 25}
{"SMILES": "O=C(N[C@@H](CSCc1ccc([N+](=O)[O-])cc1)C(=O)NO)c1ccccc1", "target": "GLO1", "test": "enzyme activity, inhibitor", "conditions": "1 µM", "inhibition [%]": 46.1}
{"SMILES": "C#Cc1cc(-c2cc(Nc3nc(N[C@@H](C)c4ccc(F)cn4)ncc3Cl)n[nH]2)ccc1C=O", "target": "Ribosomal protein S6 kinase alpha-6 (RPS6KA6, Homo sapiens, UniProt Q9UK32)", "test": "enzyme activity, inhibitor", "conditions": "0.2 µM", "inhibition [%]": 16.8}
{"SMILES": "Cc1cc(O)c(-c2ccc([C@@H](C)CN(C)C)cc2)c2c1[nH]c(=O)c1sccc12", "target": "Serine/threonine-protein kinase NLK (NLK, Homo sapiens, UniProt Q9UBE8)", "test": "cell-free assay, inhibitor", "conditions": "0.1 µM, lysate", "inhibition [%]": -4.94}
{"SMILES": "CCN1/C(=C/C(C)=O)Sc2ccc(F)cc21", "target": "Endothelin receptor type B (EDNRB, Homo sapiens, UniProt P24530)", "test": "ligand displacement, radioligand", "conditions": "10 µM", "inhibition [%]": 0}
{"SMILES": "O=C(Nc1ccc(Cl)cc1)c1ccc2c(c1)C(=O)NC2=O", "target": "MAOB", "test": "enzyme activity, inhibitor", "conditions": "1 µM", "inhibition [%]": 52}
{"SMILES": "NC/C(=C\\F)COc1cccc(Cn2c(=S)[nH]c(=O)c3[nH]cnc32)c1", "target": "Histamine H1 receptor (HRH1, Homo sapiens, UniProt P35367)", "test": "ligand displacement, radioligand", "conditions": "10 µM", "inhibition [%]": "< 50"}
{"SMILES": "O=C(Nc1cccc(Cl)c1)c1ccc2c(c1)C(=O)NC2=O", "target": "MAOB", "test": "enzyme activity, inhibitor", "conditions": "1 µM", "inhibition [%]": 63.9}
{"SMILES": "O=C(N[C@@H](CSCc1ccccc1)C(=O)NO)c1ccccc1", "target": "GLO1", "test": "enzyme activity, inhibitor", "conditions": "1 µM", "inhibition [%]": 31.4}
